Results on ten compounds are retold here after ChEMBL document CHEMBL1944595, “1,4-diarylpiperazines and analogs as anti-tubercular agents: synthesis and biological evaluation” (Eur J Med Chem, 2012).

Molecules are shown by their SMILES. pIC50: −log10 of the molar value.

As usually defined, the pIC50 is the IC50 on a negative log10 scale, so that one unit is a factor of ten. Low values mean a large IC50, high ones a small IC50.

The nature of test [1]: Cytotoxicity against human HepG2/C3A cells after 24 hrs by neutral red assay. In kind it is cell-based. The procedure, abridged: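 C3A cells seeded at 40 000 per well and allowed to recover. Exposed 24 h at 37 °C, 5% CO2 to serial dilutions in DMEM + 10% FCS, tested from 10 to 0.1. Then 3 h neutral red uptake, extracted with ethanol/acetic acid, OD read at 530 nm with 620 nm reference. NI50 is the concentration reducing uptake by 50%.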

The nature of test [2]: Selectivity index, ratio of IC50 for human HepG2/C3A cells to MIC for Mycobacterium tuberculosis H37Rv. In kind it is functional. The procedure, abridged: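 Selectivity index calculated as C3A neutral red NI50 (24 h) divided by the H37Rv luminometric MIC50.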

Take `Cl.N=C(N)c1ccc(N2CCN(c3ccccc3)CC2)cc1`: in test [1], the pIC50 was 4.17. In addition, the “Selectivity Index” value in test [2] stood at 2.26.

In turn, `CNC(=N)c1ccc(N2CCN(c3ccccc3)CC2)cc1.Cl` had a negative logarithm of the IC50 (pIC50) in test [1] of 4.15. For the same compound, the “Selectivity Index” value in test [2] is given as 4.45.

Consider `CCNC(=N)c1ccc(N2CCN(c3ccccc3)CC2)cc1.Cl`, for which the negative logarithm of the IC50 (pIC50) in test [1] was 4.38. Also, the “Selectivity Index” value in test [2] is reported as 3.49.

As to `CCCNC(=N)c1ccc(N2CCN(c3ccccc3)CC2)cc1.Cl`, the pIC50 in test [1] was 4.56. The “Selectivity Index” value in test [2] is 3.92.

`CCCCNC(=N)c1ccc(N2CCN(c3ccccc3)CC2)cc1.Cl` showed a pIC50 in test [1] of 4.76. In test [2], the “Selectivity Index” value is 8.03.

In turn, `CCCCCNC(=N)c1ccc(N2CCN(c3ccccc3)CC2)cc1.Cl` had a negative logarithm of the IC50 (pIC50) in test [1] of 4.95. Besides, the “Selectivity Index” value in test [2] worked out at 9.39.

`CCCCCCNC(=N)c1ccc(N2CCN(c3ccccc3)CC2)cc1.Cl` showed a pIC50 in test [1] of 5.17. For the same compound, the “Selectivity Index” value in test [2] was found to be 25.38.

Compound `CCCCCCCNC(=N)c1ccc(N2CCN(c3ccccc3)CC2)cc1.Cl` had a negative logarithm of the IC50 (pIC50) in test [1] of 5.28. In addition, the “Selectivity Index” value in test [2] turned out to be 57.2.

In turn, `CCCCCCCCNC(=N)c1ccc(N2CCN(c3ccccc3)CC2)cc1.Cl` had a pIC50 in test [1] of 5.29. The “Selectivity Index” value in test [2] is recorded as 72.19.

As for `CCCCCCCCCCCCNC(=N)c1ccc(N2CCN(c3ccccc3)CC2)cc1.Cl`, the pIC50 in test [1] was 5.25. In addition, in test [2], the “Selectivity Index” value was 107.52.
